Data as given in publication PMC5087271 (Nature methods, 2015).
“Also recorded” adds a separate entry of the source. One block for each molecule: values may come before it. Ends that are not written are not given here.

Key:
PAR1 = experiment: cell-based assays of antagonist dissociation from PAR1
platelets = settings: at 200 μM peptide; cited from earlier work
human PAR1 = molecular target: T1, human PAR1 (Homo sapiens, UniProt P25116); format: binding; settings: PEG spacer carrying PAR1 N terminus with the SFLLRN ligand replaced
T1 sequence (P25116 36-397): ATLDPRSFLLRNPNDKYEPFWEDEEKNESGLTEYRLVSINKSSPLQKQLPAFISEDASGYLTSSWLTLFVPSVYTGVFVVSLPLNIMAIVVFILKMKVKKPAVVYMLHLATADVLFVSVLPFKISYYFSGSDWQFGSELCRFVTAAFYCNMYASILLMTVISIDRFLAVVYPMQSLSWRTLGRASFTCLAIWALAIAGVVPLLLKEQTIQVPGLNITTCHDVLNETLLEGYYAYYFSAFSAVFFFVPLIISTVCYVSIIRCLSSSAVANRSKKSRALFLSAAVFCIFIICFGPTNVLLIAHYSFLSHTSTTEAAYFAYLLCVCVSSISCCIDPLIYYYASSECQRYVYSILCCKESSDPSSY

[1] = tested on: PAR1 complexed with the antagonist vorapaxar; format: binding, human; settings: vorapaxar-blocked versus free PAR1
Summary of the method: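 Human PAR1 (residues Ala36–Tyr397) expressed in Sf9 cells via baculovirus and purified with 100 nM vorapaxar during lysis and solubilisation, then 1 μM through Ni-NTA, M1 and SEC. Reconstituted at 10 μM into DOPC/CHS liposomes, diluted 300-fold, adsorbed on mica. Cys-peptide ligand coupled to PEG-tipped cantilevers. Probed at 0.25 kHz, 30–50 nm amplitude, ~150 pN, ~27 °C. Free-energy landscape fitted from DFS plots.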

[2] = molecular target: T2, SFLLRN tethered ligand peptide (TRAP) (Homo sapiens); experiment: FD-based AFM
T2 chain: SFLLRN

[3] = molecular target: T3, SFLLRN tethered ligand peptide (TRAP) (Homo sapiens, vorapaxar-bound PAR1); experiment: FD-based AFM
T3 chain: SFLLRN

SALLRN peptide = molecular target: T4, SALLRN peptide (Homo sapiens); experiment: FD-based AFM
T4 chain: SALLRN

SFLLAN peptide = molecular target: T5, SFLLAN peptide (Homo sapiens); experiment: FD-based AFM
T5 chain: SFLLAN

Molecule: CCOC(=O)NC1CCC2C(C1)CC1C(=O)OC(C)C1C2CCc1ccc(-c2cccc(F)c2)cn1 (centres unmarked) [vorapaxar derivative]
dissociation rate compared with that of vorapaxar (PAR1): much faster dissociation rate

Molecule: H-SALLRN [SALLRN]
response in platelet aggregation assays (platelets): no response

Molecule: H-SFLLAN [SFLLAN]
change of binding strength / affinity to PAR1 in the presence of vorapaxar [1]: remained nearly unchanged; also recorded: no change in binding affinity

B1: PAR1 36-397 (protein)
chain: ATLDPRSFLLRNPNDKYEPFWEDEEKNESGLTEYRLVSINKSSPLQKQLPAFISEDASGYLTSSWLTLFVPSVYTGVFVVSLPLNIMAIVVFILKMKVKKPAVVYMLHLATADVLFVSVLPFKISYYFSGSDWQFGSELCRFVTAAFYCNMYASILLMTVISIDRFLAVVYPMQSLSWRTLGRASFTCLAIWALAIAGVVPLLLKEQTIQVPGLNITTCHDVLNETLLEGYYAYYFSAFSAVFFFVPLIISTVCYVSIIRCLSSSAVANRSKKSRALFLSAAVFCIFIICFGPTNVLLIAHYSFLSHTSTTEAAYFAYLLCVCVSSISCCIDPLIYYYASSECQRYVYSILCCKESSDPSSY
Kd [2]: ~0.35 µM
Kd [3]: ~40 µM

B2: PAR1 36-397 (protein)
chain: ATLDPRSALLRNPNDKYEPFWEDEEKNESGLTEYRLVSINKSSPLQKQLPAFISEDASGYLTSSWLTLFVPSVYTGVFVVSLPLNIMAIVVFILKMKVKKPAVVYMLHLATADVLFVSVLPFKISYYFSGSDWQFGSELCRFVTAAFYCNMYASILLMTVISIDRFLAVVYPMQSLSWRTLGRASFTCLAIWALAIAGVVPLLLKEQTIQVPGLNITTCHDVLNETLLEGYYAYYFSAFSAVFFFVPLIISTVCYVSIIRCLSSSAVANRSKKSRALFLSAAVFCIFIICFGPTNVLLIAHYSFLSHTSTTEAAYFAYLLCVCVSSISCCIDPLIYYYASSECQRYVYSILCCKESSDPSSY
Kd (SALLRN peptide): ~3500 µM

Further lines, results first:

specific interaction of the functionalized tip with PAR1 (control) (human PAR1): did not interact specifically
Molecule: FLLNSR

Kd (SFLLAN peptide): ~30 µM
B3: PAR1 36-397 (protein)
chain: ATLDPRSFLLANPNDKYEPFWEDEEKNESGLTEYRLVSINKSSPLQKQLPAFISEDASGYLTSSWLTLFVPSVYTGVFVVSLPLNIMAIVVFILKMKVKKPAVVYMLHLATADVLFVSVLPFKISYYFSGSDWQFGSELCRFVTAAFYCNMYASILLMTVISIDRFLAVVYPMQSLSWRTLGRASFTCLAIWALAIAGVVPLLLKEQTIQVPGLNITTCHDVLNETLLEGYYAYYFSAFSAVFFFVPLIISTVCYVSIIRCLSSSAVANRSKKSRALFLSAAVFCIFIICFGPTNVLLIAHYSFLSHTSTTEAAYFAYLLCVCVSSISCCIDPLIYYYASSECQRYVYSILCCKESSDPSSY
